Laboratory results from the EternaBench riboswitch data.

What was measured:
MS2 coat protein [1] = assay: apparent Kd, MS2 coat protein; higher = weaker binding; RNA-MaP array
In short: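 Sequenced DNA templates on an Illumina sequencing chip were transcribed into the designed RNAs. These were incubated at room temperature in Tris-HCl pH 7.5 buffer containing KCl, MgCl2, BSA, DTT, tRNA and Tween20 with fluorescently labeled MS2 coat protein at 1.5 nM to 3 μM, with or without input ligand. Apparent Kd is the median of binding-curve fits per cluster, and designs with fewer than 10 clusters measured were excluded.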

MS2 coat protein [2] = assay: apparent Kd, MS2 coat protein; higher = weaker binding; RNA-MaP array; FMN 200 µM where present
In short: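 The apparent Kd is reported as the median of filtered per-cluster binding-curve fits. To get these curves, designs transcribed by stalled E. coli RNA polymerase on Illumina sequencing-chip clusters were titrated with SNAP-549-labelled MS2 coat protein from 0.7 or 1.5 nM, doubling to 3 µM. Titrations were run without and then with constant ligand in 100 mM Tris-HCl pH 7.5, 80 mM KCl, 4 mM MgCl2, BSA, DTT, yeast tRNA and Tween-20, and green signal was normalised to red-channel RNA signal and control-cluster median Fmax.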

[3] = designed as: ON switch for flavin mononucleotide, no ligand
[4] = ligand present: flavin mononucleotide, designed as: ON switch for flavin mononucleotide
[5] = designed as: OFF switch for flavin mononucleotide, no ligand
[6] = ligand present: flavin mononucleotide, designed as: OFF switch for flavin mononucleotide

Sequence: AACAUGAGGAUCACCCAUGUUAGAAUAACAACGGAAAUAACAGAGGAUAUCGUUAAUUAAUAGCGCGAGAAGGCAGAAUUCAAA
- apparent Kd (MS2 coat protein [1]; [3]): 6.86 nM
- apparent Kd (MS2 coat protein [1]; [4]): 5.95 nM

Sequence: AUAGGGCGACAGAAGGGCAGUGCACGCAUUGCUGCAGGAUAUGUGGUCCACAUGAGGAUCACCCAUGUAGUAAUAUCUUGUAGU
- apparent Kd (MS2 coat protein [1]; [3]): 104 nM
- apparent Kd (MS2 coat protein [1]; [4]): 71.2 nM

Sequence: CUCUAACAAGGAUAUACAUGUCCCAGGAUCCUAUAGGCUUUACAUGAGGAUCACCCAUGUAGAAGGUGUAUUAC
- apparent Kd (MS2 coat protein [1]; [5]): 18.7 nM
- apparent Kd (MS2 coat protein [1]; [6]): 16.4 nM

Sequence: ACGAGGUACACAGGAUAUGCAAACAUGAGGAUCACCCAUGUGUUCGCCAAUAUCGUGAAUGUGUCGCAGAAGGGUGGUAGUCUA
- apparent Kd (MS2 coat protein [1]; [3]): 12.3 nM
- apparent Kd (MS2 coat protein [1]; [4]): 9.83 nM

Sequence: GGGUGAAGUGAGAAGGUUGGUGCUAGUUAAUUCAAAGGAUAUCAUUACUACGACAUGAGGAUCACCCAUGUAGCUGUACUGGAA
- apparent Kd (MS2 coat protein [1]; [5]): 14.3 nM
- apparent Kd (MS2 coat protein [1]; [6]): 12.4 nM

Sequence: CUCGAGUUUACAGGAUAUUAGGAAAUCGGAUAUUAAGAAGGGUAAAUGUACAUGAGGAUCACCCAUGUUCUCUGCUGCGUCAUA
- apparent Kd (MS2 coat protein [1]; [5]): 15.4 nM
- apparent Kd (MS2 coat protein [1]; [6]): 14.5 nM

Sequence: CCCAGAUGCUAGAAGGCCUACAUGAGGAUCACCCAUGUAUCCGCUAUCCACACACGCAGGCGGCAGGAGGAUAUAGACGAAGGA
- apparent Kd (MS2 coat protein [1]; [3]): 8.84 nM
- apparent Kd (MS2 coat protein [1]; [4]): 6.63 nM

Sequence: UUUCGUAACCAACAUGAGGAUCACCCAUGUAGAAAGUUCCUAAGAAGGACAUAACCCAAUAGCAUGUAGGAUAUAAGUAAUCAC
- apparent Kd (MS2 coat protein [1]; [3]): 12.1 nM
- apparent Kd (MS2 coat protein [1]; [4]): 10.8 nM

Sequence: AUAGAGGAAGGAUAUACAUGAGGAUCACCCAUGUAACGAAGUAGUUGGAUGCCAUGAAGUAGAAGGUCCAGAUG
- apparent Kd (MS2 coat protein [1]; [5]): 14.5 nM
- apparent Kd (MS2 coat protein [1]; [6]): 13.6 nM

Sequence: GACAAGACAGGAUAUACAUAUAUGUAGCACGAAGAGUUAAGACAUGAGGAUCACCCAUGUAGAAGGGUCAUAAA
- apparent Kd (MS2 coat protein [1]; [5]): 19.2 nM
- apparent Kd (MS2 coat protein [1]; [6]): 17.7 nM

Sequence: AAGCCCAGGACGGCCGCCACUGUAAAAUGGUGGUUCGCCUGUAAGAACAUGAGGAUCACCCAUGUCAGGACCGGGUCCACGAGUU
- apparent Kd (MS2 coat protein [1]; designed as: OFF switch for tryptophan, no ligand): 17.6 nM
- apparent Kd (MS2 coat protein [1]; ligand present: tryptophan, designed as: OFF switch for tryptophan): 27.1 nM

Sequence: GACAUGAGGAUCACCCAUGUGGGAAAGGUGUACUCUUGCGACUAGGAUAUGUUGUGGUCCCAGAGACAGAAGGAGUGGCGACGU
- apparent Kd (MS2 coat protein [1]; [5]): 52.1 nM
- apparent Kd (MS2 coat protein [1]; [6]): 42 nM

Sequence: AUAUAGGCCCAGAAGGUGCCAGCGAGAGCUGCACAUGAGGAUCACCCAUGUUGUCGGUGACGACGCAAGGAUAUGGGCCUAUAU
- apparent Kd (MS2 coat protein [2]; [3]): 24.8 nM
- apparent Kd (MS2 coat protein [2]; [4]): 7.13 nM

Sequence: AAGUCGAGUGUGAGGAUAUUGACCGGACGACCCAUCGAGAAGGCACAUGAGGAUCACCCAUGUGAUUCAGCUCA
- apparent Kd (MS2 coat protein [2]; [5]): 17 nM
- apparent Kd (MS2 coat protein [2]; [6]): 23 nM

Sequence: AAUAACAGAGGAUAUACUAUUUUAUGUGUUUGUUGUUUUAAACAUGAGGAUCACCCAUGUAGAAGGCUGAAUGA
- apparent Kd (MS2 coat protein [2]; [5]): 22.8 nM
- apparent Kd (MS2 coat protein [2]; [6]): 27.6 nM

Sequence: GUCGGAAACGACAAACGUAGCAUACGAGAAGGCUGAUCCACGACAUGAGGAUCACCCAUGUAUUUAGAGGAUAUUGGAUGCUAC
- apparent Kd (MS2 coat protein [2]; [3]): 126 nM
- apparent Kd (MS2 coat protein [2]; [4]): 20.3 nM

Sequence: CUGUUGUGGUGCUGCUUGGCUUGGAGAGAAGGGUGAUUCACAUGAGGAUCACCCAUGUAGGACUUACAGGAUAUUUCCGGGUCU
- apparent Kd (MS2 coat protein [2]; [3]): 17.8 nM
- apparent Kd (MS2 coat protein [2]; [4]): 18.8 nM

Sequence: GGAGACCUCACAGGAUAUGCUGGACUUUGUCCAGCAGAAGGGUGAAACAUGAGGAUCACCCAUGUUGGUCUCCAAAUAUUUAAU
- apparent Kd (MS2 coat protein [2]; [3]): 660 nM
- apparent Kd (MS2 coat protein [2]; [4]): 54.1 nM

Sequence: CCGGUAUAGGAGGAUAUAGGAGUCGAUAGACACCUAGAAGGCCUGACAUGAGGAUCACCCAUGUGUCCUACCGG
- apparent Kd (MS2 coat protein [2]; [5]): 17 nM
- apparent Kd (MS2 coat protein [2]; [6]): 20 nM

Sequence: UACAUGAGGAUCACCCAUGUUUUGUCGUGUAUGGUAUUUAUCUAGGAUAUCAAUUUGUUAAUUUAUGAGAAGGAGAAUAUUAAU
- apparent Kd (MS2 coat protein [2]; [5]): 35.3 nM
- apparent Kd (MS2 coat protein [2]; [6]): 38.3 nM

Sequence: CCAACGUACAAUUUAGAUCUACAUGAGGAUCACCCAUGUACGGAGGAUAUCAGCUCGUUUAGAGCUGAGAAGGCCGAAUUAAUU
- apparent Kd (MS2 coat protein [2]; [3]): 342 nM
- apparent Kd (MS2 coat protein [2]; [4]): 77.4 nM

Sequence: AUGGUGCAGGUACAGGAUAUGUUGCUCGUAACAUGAGGAUCACCCAUGUACCUAUGAGAUUAAAUGCAGAAGGGUGCACACCAAA
- apparent Kd (MS2 coat protein [2]; [3]): 538 nM
- apparent Kd (MS2 coat protein [2]; [4]): 20.6 nM

Sequence: GGAGGACAUGAGGAUCACCCAUGUGGAUGAUCGCUAGGAUAUGCGUAAAGGAGGAGUGGUGCAGAAGGAGUGGGAU
- apparent Kd (MS2 coat protein [2]; [3]): 464 nM
- apparent Kd (MS2 coat protein [2]; [4]): 360 nM
